Reference: ChEMBL document CHEMBL5678801, “A benzothiophene inhibitor of mitogen-activated protein kinase-activated protein kinase 2 inhibits tumor necrosis factor alpha production and has oral anti-inflammatory efficacy in acute and chronic models of inflammation” (J Pharmacol Exp Ther, 2010)
pIC50: −log10 of the molar value.

Legend:
[1] = target: T1, Mitogen-activated protein kinase kinase kinase 5 (Homo sapiens, UniProt Q99683); assay: Inhibition of ASK1 (unknown origin)
T1 sequence (Q99683 whole entry): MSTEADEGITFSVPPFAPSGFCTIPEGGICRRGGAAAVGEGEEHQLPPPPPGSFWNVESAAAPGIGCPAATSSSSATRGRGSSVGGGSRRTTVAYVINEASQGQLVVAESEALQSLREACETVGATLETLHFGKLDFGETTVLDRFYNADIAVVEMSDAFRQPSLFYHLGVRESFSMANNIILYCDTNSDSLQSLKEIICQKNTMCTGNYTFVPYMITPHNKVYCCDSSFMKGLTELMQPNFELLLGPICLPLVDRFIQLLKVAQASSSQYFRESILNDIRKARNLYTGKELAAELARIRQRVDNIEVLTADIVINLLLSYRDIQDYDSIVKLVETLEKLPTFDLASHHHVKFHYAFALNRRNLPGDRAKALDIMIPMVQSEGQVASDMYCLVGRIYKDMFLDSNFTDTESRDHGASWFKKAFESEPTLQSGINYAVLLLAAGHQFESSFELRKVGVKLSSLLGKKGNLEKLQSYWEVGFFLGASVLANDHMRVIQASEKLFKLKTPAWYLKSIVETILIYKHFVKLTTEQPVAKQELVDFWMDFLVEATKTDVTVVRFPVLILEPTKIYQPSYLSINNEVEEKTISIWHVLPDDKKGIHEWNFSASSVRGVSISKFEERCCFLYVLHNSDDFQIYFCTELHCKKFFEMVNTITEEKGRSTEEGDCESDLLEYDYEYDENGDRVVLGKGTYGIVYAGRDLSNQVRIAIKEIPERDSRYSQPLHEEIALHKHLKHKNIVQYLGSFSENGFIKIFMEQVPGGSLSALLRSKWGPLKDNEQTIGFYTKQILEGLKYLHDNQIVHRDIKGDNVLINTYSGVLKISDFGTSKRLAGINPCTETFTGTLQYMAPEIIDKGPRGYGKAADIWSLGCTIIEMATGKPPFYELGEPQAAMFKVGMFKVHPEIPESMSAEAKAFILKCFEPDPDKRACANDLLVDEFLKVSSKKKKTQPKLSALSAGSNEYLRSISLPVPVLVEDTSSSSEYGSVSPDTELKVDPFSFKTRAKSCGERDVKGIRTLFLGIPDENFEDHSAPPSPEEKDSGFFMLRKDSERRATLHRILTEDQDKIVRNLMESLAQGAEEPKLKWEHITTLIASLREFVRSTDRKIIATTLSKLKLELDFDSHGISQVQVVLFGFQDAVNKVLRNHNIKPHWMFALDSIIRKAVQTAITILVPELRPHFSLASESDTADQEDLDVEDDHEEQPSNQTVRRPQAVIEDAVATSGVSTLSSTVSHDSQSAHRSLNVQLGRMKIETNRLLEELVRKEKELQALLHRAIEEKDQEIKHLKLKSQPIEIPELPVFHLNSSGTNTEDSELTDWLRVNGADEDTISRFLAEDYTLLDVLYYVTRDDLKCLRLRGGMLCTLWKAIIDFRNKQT
Method in brief: (§1)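 Kinase panel: 200 kinases were first screened at 1 μM inhibitor for percent inhibition. Those above 50% inhibition were then titrated for IC50. MgATP was fixed at the Km(app) determined for each enzyme.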

[2] = Plasma concentration in po dosed LPS-induced Lewis rat model at ED80 concentration measured after 5.5 hrs of initial dose by LC-MS/MS analysis; format: ADME, organism-based
Method in brief: (§2)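 Male Lewis rats (225-250 g, 5 per group) were fasted 18 h, then dosed orally at 0.2-60 mg/kg as a suspension in 0.5% methylcellulose/0.025% Tween 20. LPS 1 mg/kg was given i.v. 4 h later. Blood was taken by cardiac puncture 90 min after LPS. Serum TNFα was read by ELISA and drug by LC-MS/MS, three independent experiments. 4-parameter fit. Unbound values were corrected with measured rat plasma protein binding.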

[3] = Antiinflammatory activity in human PBMC cells assessed as inhibition of LPS induced IL-8 production preincubated for 1 hr followed by LPS stimulation and measured after 16 hrs by MSD analysis; format: functional, cell-based
Method in brief: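 Human PBMCs were pretreated with compound for 1 h (<1% DMSO final), then stimulated with LPS 100 ng/ml at 37°C. Cytokines in culture media were read by MSD 4-plex: TNFα at 4 h; IL-1β, IL-6 and IL-8 at 16 h. Data are means ±S.E.M. of two independent experiments in duplicate, three donors. IC50 by 4-parameter nonlinear regression.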

[4] = Inhibition of IL-1 beta production in LPS induced human Whole blood cell preincubated with compound for 1 hr followed by LPS induction and measured after 16 hrs; format: functional, cell-based
Method in brief: (§3)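 Human whole blood was stimulated ex vivo with LPS 100 ng/ml. Plasma cytokines were read by MSD 4-plex: TNFα at 4 h; IL-1β, IL-6 and IL-8 at 16 h. Data are means ±S.E.M. of two independent experiments in duplicate, three donors. IC50 by 4-parameter nonlinear regression.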

[5] = Tmax in Sprague-Dawley rat measured upto 24 hrs by […] analysis; format: ADME; settings: in vivo
Method in brief: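 Male Sprague-Dawley rats (275-300 g), carotid-catheterized and acclimated overnight. Dosing was i.v. at 1 mpk (n=2) in 70% saline/20% PEG-400/10% ethanol, or oral at 3 mpk (n=3) as a suspension in 0.5% HPMC/Tween. Plasma drug was measured by LC-MS/MS. Cmax and Tmax were read from individual profiles. t½ came from the terminal log-linear slope and AUC by the linear trapezoidal rule. CL = dose/AUC0-∞, Vdss = CL×MRT, F = dose-normalized AUC po/iv.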

[6] = Cytotoxicity against human Whole blood cell assessed as reduction in cell viability at upto 20 uM; format: toxicity, cell-based
Rattus norvegicus = organism: Rattus norvegicus; assay: Inhibition of rat MK2 assessed as unbound fraction
[7] = Antiinflammatory activity in human Whole blood cell assessed as inhibition of LPS induced IL-1 beta production preincubated for 1 hr followed by LPS stimulation and measured after 16 hrs by MSD analysis; format: functional, cell-based; method in brief: as §3
[8] = Plasma protein binding in human; format: ADME, cell-free; settings: read-out: PPB (converted)
Method in brief: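 Binding to rat and human plasma was measured in vitro by ultracentrifugation.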

[9] = Unbound plasma concentration in po dosed LPS-induced Lewis rat model at ED80 concentration measured after 5.5 hrs of initial dose by LC-MS/MS analysis; format: ADME, organism-based; settings: in vivo; method in brief: as §2
[10] = target: Serine/threonine-protein kinase pim-1 (Homo sapiens, UniProt P11309); assay: Inhibition of Pim1 (unknown origin); method in brief: as §1
Sequence of Serine/threonine-protein kinase pim-1 (P11309 whole entry): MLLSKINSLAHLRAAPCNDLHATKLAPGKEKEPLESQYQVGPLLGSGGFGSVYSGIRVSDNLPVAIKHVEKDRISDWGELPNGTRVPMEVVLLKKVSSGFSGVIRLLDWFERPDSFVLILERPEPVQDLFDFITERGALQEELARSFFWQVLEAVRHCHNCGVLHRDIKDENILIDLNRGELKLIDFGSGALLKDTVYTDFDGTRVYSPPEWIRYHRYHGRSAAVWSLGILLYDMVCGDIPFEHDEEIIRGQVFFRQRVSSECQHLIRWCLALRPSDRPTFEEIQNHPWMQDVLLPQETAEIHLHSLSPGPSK

pIC50 [1]: 7.22 | concentration at 5.5 h [2]: 4200 nM | pIC50 [3]: 5.59 | pIC50 [4]: < 4.60 | Tmax [5]: 10.2 min | fEC50 (Rattus norvegicus): 110 nM | pIC50 [7]: < 4.70 | fraction unbound [8]: 0.064 | Cp(f) [9]: 340 nM | pIC50 [10]: 7.06
SMILES: Cc1ccc(-c2ccc3c(ccc4sc5c(c43)NC[C@@H](C)NC5=O)n2)cn1
Activity [6]: Non-Toxic
